According to PubChem BioAssay:
Calls of active or inactive are those of the source.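 Rule for the calls, unless noted: active = inhibition at or above 50% at 10 µM; inactive = inhibition below 50%.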

Tests used:
[1] = inhibitors of TNFa-induced NFkB p65 translocation, primary screen, imaging, HUVEC, MLSMR starter and 10KST1 sets (AID 438;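 active = inhibition above 20% together with a positive visual image hit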;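 note: compound added about 3h40 before a 20 min TNFalpha stimulation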;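 for inhibition: signal is the nuclear over cytoplasmic p65 intensity ratio per well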); conditions: HUVEC TNFa-induced p65 nuclear translocation; cell count: measured here: nuclei count (cytotoxicity indicator), at 2.08 µM; inhibition: at 2 µM, stronger effect = higher value, 0% TNFa-plus-vehicle, 100% no-TNFa wells
[2] = reduction of polyQ htt aggregates in cells – imaging, exon1htt(103Q)mCFP cells, high-content imaging, primary screen (AID 483;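 active = visual image review flags a hit and inhibition of aggregation exceeds 20%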;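 note: compound exposure lasted 3 days before fixation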;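 for nuclei count: percent of the per-plate median nuclei count of sample wells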); conditions: exon1htt(103Q)mCFP cell line, aggregate imaging, at 2 µM; inhibition of aggregation: stronger effect = higher value; nuclei count: measured here: cell count, toxicity
[3] = endothelial E-selectin expression blockers – imaging, HUVEC, immunofluorescence, MLSMR starter and 10KST1 sets, primary screen (AID 487;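 active = visually confirmed hit in the image check and inhibition above 20%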;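 for inhibition: signal is fraction of cell area covered by stained E-selectin grains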;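 for nuclei count: 100% = median nuclei count of all wells on the same plate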); conditions: HUVEC TNFalpha-induced E-selectin immunofluorescence imaging, at 2 µM; inhibition: stronger effect = higher value; nuclei count: measured here: cell number, toxicity
[4] = biological target: Voltage-gated potassium channel subunit beta-2 (Rattus norvegicus) (UniProt P62483); test: inhibitors of rat Kvbeta2 reductase activity – biochemical, NADPH fluorescence, primary screen (AID 622;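 active = fluorescence slope higher than the sample average by over 3 SD, cut at about -0.22 in these data, passing the limit was not always enough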;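 note: slope of raw intensity against log time taken from 70 to 1610 s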); conditions: recombinant KvBeta, 4-cyanobenzaldehyde reduction, at 10 µM, stronger effect = higher value
[5] = biological target: Voltage-gated potassium channel subunit beta-2 (Rattus norvegicus) (UniProt P62483); test: enhancers of rat Kvbeta2 NADPH turnover – biochemical, NADPH fluorescence, primary screen (AID 623;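 active = NADPH fluorescence slope more negative than the mean of all samples by about 3 SD, 99.7% confidence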;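 note: fluorescence intensity change per second fitted from 20 to 320 s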); conditions: Recombinant KvBeta, NADPH fluorescence decrease slope, 10 min; at 10 µM; stronger effect = lower value
[6] = biological target: Muscarinic acetylcholine receptor M4 (Homo sapiens) (UniProt P08173); test: M4-linked GIRK flux change, two-sided – cell-based, HEK293 M4/GIRK, thallium flux, BTC-AM, M4 allosteric agonist project, primary screen (AID 625;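 active = fluorescence slope after compound addition differing from the mean of all tested samples at 99.7% confidence, mostly higher but some lower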;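 note: thallium influx through GIRK channels coupled to M4 in HEK293 cells with BTC-AM dye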); conditions: at 10 µM, actives lie on both sides
Method in brief: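 System: HEK293 cells with M4 receptor and GIRK channels | Incubation: Cells overnight at 37 °C, BTC-AM loading 1 h, reads 2 min total | Technique: Kinetic BTC-AM fluorescence sampled at 1 Hz, 10 s pre-addition baseline | Measure: Post-addition slope, 15–24 s, of baseline-normalized fluorescence | Control set: Carbachol positive, DMSO negative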

[7] = blockers of RIG-like receptor reporter activation – cell-based, Sendai virus stimulus, luciferase, 10K MLSCN set, TLR/RLR signaling modifier project, primary screen (AID 602276); conditions: HEK293 RL24 IRF3 luciferase reporter, at 10 µM, stronger effect = higher value;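 note: firefly luciferase from ISG56 promoter only with Renilla not read in this screen; 0% = Sendai virus plus DMSO and 100% = medium plus DMSO without virus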
[8] = TLR3 IRF3 reporter activation blockers – cell-based, poly I:C stimulus, luciferase, 10K MLSCN set, primary screen (AID 602277;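 active = inhibition of the reporter signal at or above 50%; inactive = inhibition below 50%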); conditions: HEK293-TLR3 RL24 IRF3 luciferase reporter, at 10 µM, stronger effect = higher value

Sequence of Voltage-gated potassium channel subunit beta-2 (Rattus norvegicus) (P62483 whole entry, looked up): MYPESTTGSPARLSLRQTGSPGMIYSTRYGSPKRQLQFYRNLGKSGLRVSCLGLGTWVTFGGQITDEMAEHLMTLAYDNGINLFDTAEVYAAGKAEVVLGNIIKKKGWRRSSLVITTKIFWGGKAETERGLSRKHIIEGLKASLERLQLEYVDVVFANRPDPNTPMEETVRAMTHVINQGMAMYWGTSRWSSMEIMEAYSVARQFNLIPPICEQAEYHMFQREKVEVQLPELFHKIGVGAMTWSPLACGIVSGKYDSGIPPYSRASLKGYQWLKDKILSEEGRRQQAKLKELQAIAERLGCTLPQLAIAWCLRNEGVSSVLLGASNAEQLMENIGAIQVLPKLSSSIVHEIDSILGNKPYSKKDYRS
Sequence of Muscarinic acetylcholine receptor M4 (Homo sapiens) (P08173 whole entry, looked up): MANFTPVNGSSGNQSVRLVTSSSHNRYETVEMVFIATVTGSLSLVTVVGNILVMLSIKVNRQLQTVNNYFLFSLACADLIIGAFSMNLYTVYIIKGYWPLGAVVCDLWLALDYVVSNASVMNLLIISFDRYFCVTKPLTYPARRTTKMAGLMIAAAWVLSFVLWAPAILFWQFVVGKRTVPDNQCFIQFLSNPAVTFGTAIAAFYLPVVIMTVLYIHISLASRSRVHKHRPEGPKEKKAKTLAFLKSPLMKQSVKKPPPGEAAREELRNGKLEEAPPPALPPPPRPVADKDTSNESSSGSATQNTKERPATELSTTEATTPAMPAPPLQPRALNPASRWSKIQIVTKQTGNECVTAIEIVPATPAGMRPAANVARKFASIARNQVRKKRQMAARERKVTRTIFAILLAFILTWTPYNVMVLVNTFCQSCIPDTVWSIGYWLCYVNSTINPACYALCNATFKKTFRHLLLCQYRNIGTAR

Compound | cell count [1] | inhibition [1] | inhibition of aggregation [2] | nuclei count [2] | inhibition [3] | nuclei count [3] | fluorescence slope [4] | NADPH fluorescence slope [5] | fluorescence slope [6] | inhibition [7] | inhibition [8]
Cc1nnc(C)n1/N=C/c1cccc(Oc2ccccc2)c1 | 344 | -0.6% (inactive) | 0.1% (inactive) | 102% | -5.9% (inactive) | 106% | -0.462 (inactive) | 1.6e-05 (inactive) | 0.00567 (inactive) | 21.3% (inactive) | 31.8% (inactive)
CCOc1ccc(C(=O)Cc2ccc3oc(C(=O)O)cc3c2)c(O)c1 | 580 | 10.2% (inactive) | 4.1% (inactive) | 63.8% | -3.3% (inactive) | 97.5% | -0.522 (inactive) | -4.9e-05 (inactive) | 0.00668 (inactive) | 16.4% (inactive) | 22.3% (inactive)
CCNC(=O)CC(=O)Nc1ccccc1C(=O)O | 725 | -14.7% (inactive) | 11.3% (inactive) | 90.3% | -35.3% (inactive) | 118% | -0.282 (inactive) | -2.6e-05 (inactive) | 0.00586 (inactive) | 17.2% (inactive) | 16.6% (inactive)
CCOc1ccccc1NC(=O)CSc1c(C)n[nH]c1C | 333 | -2% (inactive) | -21.4% (inactive) | 120% | -17.1% (inactive) | 113% | -0.548 (inactive) | -1.7e-05 (inactive) | 0.00526 (inactive) | 1.91% (inactive) | 15.3% (inactive)
Cn1c(SC/C=C/c2ccccc2)nnc1-c1cnccn1 | 630 | 1.1% (inactive) | -4.5% (inactive) | 114% | 6.2% (inactive) | 95.1% | -0.572 (inactive) | 2.7e-05 (inactive) | 0.00503 (inactive) | -12.1% (inactive) | -35% (inactive)
CSc1ccccc1NS(=O)(=O)c1ccccc1 | 558 | -1% (inactive) | -14.6% (inactive) | 96.9% | -8.2% (inactive) | 105% | -0.454 (inactive) | 1.4e-05 (inactive) | 0.00445 (inactive) | 13% (inactive) | 12.9% (inactive)
Cc1cc(NC(=O)c2ccc3nc(-c4ccccc4)c(-c4ccccc4)nc3c2)no1 | 536 | -0.9% (inactive) | -14.8% (inactive) | 102% | -66.9% (inactive) | 106% | -0.463 (inactive) | -2.8e-05 (inactive) | 0.00551 (inactive) | -16% (inactive) | -16.7% (inactive)
COCC(=O)Nc1sc2c(c1C(=O)OC)CCC(C)C2 (stereo not drawn) | 421 | 5.5% (inactive) | -7.6% (inactive) | 94.2% | -127% (inactive) | 126% | -0.471 (inactive) | -3.9e-05 (inactive) | 0.00475 (inactive) | 16.5% (inactive) | -17% (inactive)
COCCOC(=O)C1=C(C)Nc2ncnn2C1c1ccc(F)cc1 (stereo not drawn) | 743 | -0.4% (inactive) | 24.6% (inactive) | 71.5% | 12.9% (inactive) | 124% | -0.369 (inactive) | -0.000107 (inactive) | 0.00592 (inactive) | 6.2% (inactive) | 19.4% (inactive)
CCCOc1ccc(-c2nnn(CC(=O)Nc3cccc(C(=O)OC)c3)n2)cc1 | 380 | -2.1% (inactive) | -8.7% (inactive) | 109% | -27.4% (inactive) | 112% | -0.503 (inactive) | 0.000154 (inactive) | 0.00964 (inactive) | 11.3% (inactive) | -4.78% (inactive)
CCCCC(c1nnnn1CS(=O)(=O)c1ccc(C)cc1)N1CCN(c2ccccc2)CC1 (stereo not drawn) | 370 | 6.6% (inactive) | -10.3% (inactive) | 100% | -47.5% (inactive) | 102% | -0.46 (inactive) | -2.8e-05 (inactive) | 0.00637 (inactive) | 32% (inactive) | 16.2% (inactive)
CCOC(=O)c1ccccc1NC(=O)CSc1nc2c(c(=O)n(C)c(=O)n2C)n1C | 718 | -6.2% (inactive) | -10.4% (inactive) | 107% | 12.3% (inactive) | 102% | -0.444 (inactive) | 3e-05 (inactive) | 0.00588 (inactive) | 18.4% (inactive) | 25% (inactive)
O=C(NC1CCCc2ccccc21)C1CCN(S(=O)(=O)c2cnc[nH]2)CC1 (stereo not drawn) | 529 | -10.3% (inactive) | -6.4% (inactive) | 98.8% | -6.8% (inactive) | 111% | -0.566 (inactive) | -2.6e-05 (inactive) | 0.00517 (inactive) | 4% (inactive) | 19.5% (inactive)
CCOC(=O)c1ccc(NC(=O)CCc2nc(-c3ccc(C)cc3)no2)cc1 | 368 | 0.7% (inactive) | 21.5% (inactive) | 103% | -32.9% (inactive) | 116% | -0.556 (inactive) | -2.2e-05 (inactive) | 0.0041 (inactive) | 11.4% (inactive) | -5.93% (inactive)
CC(C)(C)OC(=O)N1CCOCCOCCN(C(=O)OC(C)(C)C)CCOCCOCC1 | 395 | 0.8% (inactive) | 2.5% (inactive) | 92.3% | -90.1% (inactive) | 119% | -0.579 (inactive) | -6.4e-05 (inactive) | 0.00267 (inactive) | 4.46% (inactive) | 6.47% (inactive)
Cc1cc2oc(=O)cc(CN3CCN(Cc4ccc5c(c4)OCO5)CC3)c2cc1C | 362 | 6.8% (inactive) | -15.1% (inactive) | 99.2% | -0.8% (inactive) | 108% | -0.536 (inactive) | -4.3e-05 (inactive) | 0.00603 (inactive) | 5.83% (inactive) | 27% (inactive)
Cc1[nH]n2c(=O)cc(Cc3ccccc3)nc2c1C#N | 786 | -6.7% (inactive) | 8.8% (inactive) | 106% | -15.8% (inactive) | 100% | -0.538 (inactive) | -3.6e-05 (inactive) | 0.00532 (inactive) | 15.1% (inactive) | 22% (inactive)
O=C1c2oc3ccccc3c(=O)c2C(c2ccccn2)N1Cc1ccccc1 (stereo not drawn) | 440 | -8.7% (inactive) | 1.8% (inactive) | 106% | -49.4% (inactive) | 125% | -0.563 (inactive) | -9.3e-06 (inactive) | 0.00477 (inactive) | -16.4% (inactive) | -22.3% (inactive)
Cc1nc(C)c(C(=O)Nc2ccc(C)c(F)c2)o1 | 600 | -4.5% (inactive) | 19.4% (inactive) | 97.5% | -2.7% (inactive) | 120% | -0.335 (inactive) | -5.2e-05 (inactive) | 0.00567 (inactive) | 4.25% (inactive) | -10.3% (inactive)
O=C1CC2CS(=O)(=O)CC2N1c1ccc(Oc2ccccc2)cc1 (stereo not drawn) | 330 | 3.1% (inactive) | 5.7% (inactive) | 88.5% | -33.8% (inactive) | 106% | -0.395 (inactive) | -8.8e-05 (inactive) | 0.00573 (inactive) | 17.3% (inactive) | 33% (inactive)
Nc1nonc1NC(=O)CSc1nc2ccccc2s1 | 519 | -8.4% (inactive) | 39.8% (active) | 61.2% | -50.5% (inactive) | 103% | -0.515 (inactive) | -0.000124 (inactive) | 0.00565 (inactive) | -7.11% (inactive) | 15.4% (inactive)
COCCn1nnnc1C(c1cc2cc(C)cc(C)c2[nH]c1=O)N1CCN(c2ccccc2F)CC1 (stereo not drawn) | 660 | 10.1% (inactive) | -11% (inactive) | 80.7% | 13.5% (inactive) | 130% | -0.413 (inactive) | 0.000111 (inactive) | 0.00818 (inactive) | 16.8% (inactive) | 29.8% (inactive)
c1ccc2c(NC3CCCC3)nnc(NC3CCCC3)c2c1 | 797 | 7.4% (inactive) | -6.1% (inactive) | 106% | -69.1% (inactive) | 131% | -0.419 (inactive) | 2.2e-05 (inactive) | 0.00394 (inactive) | 7.77% (inactive) | 7.29% (inactive)
CCOc1ccc(NC(=O)CN2CCN(CC(=O)Nc3ccc(F)c(F)c3)CC2)cc1 | 409 | 3.1% (inactive) | -0.9% (inactive) | 105% | -60.2% (inactive) | 99.8% | -0.435 (inactive) | 4.4e-05 (inactive) | 0.00651 (inactive) | 12.5% (inactive) | 23% (inactive)
Cc1cc2ncn(N)c2cc1C | 711 | -25.9% (inactive) | -20.7% (inactive) | 108% | -53.3% (inactive) | 118% | -0.224 (inactive) | -1e-05 (inactive) | 0.00519 (inactive) | 17.6% (inactive) | 15.1% (inactive)
CCn1c(CCNC(=O)c2ccc(OC)c(OC)c2)nc2ccccc21 | 275 | -8.5% (inactive) | -14.6% (inactive) | 95.7% | 3.1% (inactive) | 88.5% | -0.468 (inactive) | -3.6e-05 (inactive) | 0.00543 (inactive) | 15.9% (inactive) | 6.06% (inactive)
Cc1cccc(NC(=O)c2cc3n(n2)C(C(F)(F)F)CC(c2ccc4c(c2)OCO4)N3)c1 (stereo not drawn) | 555 | -6.9% (inactive) | 0.5% (inactive) | 82.7% | 45.8% (inactive) | 127% | -0.546 (inactive) | -3.2e-05 (inactive) | 0.00563 (inactive) | 25.3% (inactive) | 25.4% (inactive)
CCCC(O)(CCN(C)C)c1ccc(OC)cc1 (stereo not drawn) | 701 | 6.7% (inactive) | 18.4% (inactive) | 95.2% | -50.6% (inactive) | 87.3% | -0.543 (inactive) | -8.4e-06 (inactive) | 0.00506 (inactive) | 21.2% (inactive) | 29.6% (inactive)
